Substitutions are numbered along the chain they refer to. Several values for one entry are separate records, joined by “and”; a condition that tells them apart may be missing. Equal entries are not always repeated. Where two headings read alike, the source gives them in different places.
Legend:
[1] = biological target: CK2 (catalytic α and regulatory β subunits complex) (Homo sapiens, UniProt P67870+P68400); assay: In vitro phosphorylation by CK2, HPLC quantification; assay type: biochemical; conditions: for reduction of phosphorylation by addition of Ca2+: CK2, 37 °C
C-HsCen2-T138D = assay: ITC, peptide binding to C-HsCen2 T138D; set-up: species or system human; conditions: presence of Ca2+; versus C-HsCen2 wild type
Outline: (§1)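 Recombinant human centrin (full-length or C-terminal domain; Asp variants made by double-PCR mutagenesis) was expressed in E. coli BL21(DE3), heat-treated at 63 °C, then purified by ion-exchange, phenyl and gel-filtration chromatography. ITC at 30 °C: 10 μM centrin titrated with 100 μM N-acetylated, C-amidated peptide in 50 mM MOPS, 100 mM NaCl, pH 7.5, plus 1 mM CaCl₂ or 2 mM EDTA. Dilution heats subtracted; data fitted for n, Ka and ΔH.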

C-HsCen2-S158D = assay: ITC, peptide binding to C-HsCen2 S158D; set-up: species or system human; conditions: versus C-HsCen2 wild type
Outline: as §1

[2] = test system: HsCen1 (full-length human centrin 1); assay: ITC, peptide binding to full-length HsCen1; conditions: absence of Ca2+
Outline: as §1

C-HsCen2 T138D-S158D = assay: ITC, peptide binding to C-HsCen2 T138D-S158D; set-up: species or system human; conditions: presence of Ca2+; versus C-HsCen2 wild type
Outline: as §1

[3] = biological target: transducin β (Trd) 325-340 (UniProt P62873); assay: ITC, peptide titrated into centrin; conditions: reference: wild type C-HsCen1; sites T138
[4] = biological target: human centrin 1, full-length (human) (UniProt Q12798); assay: ITC
[5] = biological target: T1, C-terminal domain of human centrin 1 (M93-Y172) (human, UniProt Q12798 93-172); assay: ITC
[6] = biological target: T2, C-terminal domain of human centrin 2 (M93-Y172) (human, UniProt P41208 93-172); assay: ITC
[7] = biological target: T1, C-terminal domain of human centrin 1 …; assay: ITC; remark: listed apart in the source
[8] = biological target: T3, human centrin 1, full-length (human, UniProt Q12798 1-172); assay: ITC
T3 sequence: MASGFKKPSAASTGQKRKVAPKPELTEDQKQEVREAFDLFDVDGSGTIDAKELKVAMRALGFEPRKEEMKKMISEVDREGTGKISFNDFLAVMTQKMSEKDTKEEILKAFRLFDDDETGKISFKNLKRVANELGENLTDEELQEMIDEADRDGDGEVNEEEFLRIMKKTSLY

[9] = biological target: T4, human centrin 1 T138D, full-length (human, UniProt Q12798 1-172, T138D); assay: ITC
T4 sequence: T3 sequence with T138D

[10] = biological target: T3, human centrin 1, full-length; assay: ITC; remark: listed apart in the source
[11] = biological target: T4, human centrin 1 T138D, full-length; assay: ITC; remark: listed apart in the source
[12] = biological target: C-terminal domain of human centrin 1 T138D (human); assay: ITC
[13] = biological target: T5, C-terminal domain of human centrin 2 S158D (human, UniProt P41208 93-172, S158D); assay: ITC
[14] = biological target: T6, C-terminal domain of human centrin 2 T138D (human, UniProt P41208 93-172, T138D); assay: ITC
[15] = biological target: C-terminal domain of human centrin 2 T138D-S158D (human, UniProt P41208 93-172, T138D | S158D); assay: ITC
[16] = biological target: T2, C-terminal domain of human centrin 2 …; assay: ITC; remark: listed apart in the source
[17] = biological target: T5, C-terminal domain of human centrin 2 …; assay: ITC; remark: listed apart in the source
[18] = biological target: T6, C-terminal domain of human centrin 2 …; assay: ITC; remark: listed apart in the source
[19] = after 5 h, without Ca2+ (Fig. 1A, B)
[20] = after 3 h at 37 °C, EGTA, HPLC peak integration
[21] = after 3 h at 37 °C, presence of Ca2+

Chain of CK2 (catalytic α and regulatory β subunits complex) (P68400 whole entry): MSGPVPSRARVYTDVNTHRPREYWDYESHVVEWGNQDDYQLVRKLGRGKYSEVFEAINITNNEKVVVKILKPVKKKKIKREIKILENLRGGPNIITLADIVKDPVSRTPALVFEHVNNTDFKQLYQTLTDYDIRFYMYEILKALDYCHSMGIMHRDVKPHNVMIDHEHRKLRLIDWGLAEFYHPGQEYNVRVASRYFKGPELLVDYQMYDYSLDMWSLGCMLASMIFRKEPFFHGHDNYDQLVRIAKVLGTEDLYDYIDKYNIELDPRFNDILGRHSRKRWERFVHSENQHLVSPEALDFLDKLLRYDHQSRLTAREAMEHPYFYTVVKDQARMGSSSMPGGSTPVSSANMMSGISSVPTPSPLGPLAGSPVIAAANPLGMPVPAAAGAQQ
Chain of CK2 (catalytic α and regulatory β subunits complex) (P67870 whole entry partner): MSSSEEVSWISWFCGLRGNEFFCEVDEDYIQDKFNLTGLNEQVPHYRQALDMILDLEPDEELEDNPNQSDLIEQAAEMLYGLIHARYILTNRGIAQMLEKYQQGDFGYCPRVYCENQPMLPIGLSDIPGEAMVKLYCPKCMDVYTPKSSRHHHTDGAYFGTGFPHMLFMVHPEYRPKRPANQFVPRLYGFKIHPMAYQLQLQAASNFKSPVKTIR
T2 sequence (P41208 93-172): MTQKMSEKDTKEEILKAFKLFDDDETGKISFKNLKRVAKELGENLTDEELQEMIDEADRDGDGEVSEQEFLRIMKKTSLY
Chain of C-terminal domain of human centrin 2 T138D-S158D (P41208 93-172 T138D/S158D): as the sequence (P41208 93-172) above, with T46D, S66D counted along it
T6 sequence (P41208 93-172 T138D): as the sequence (P41208 93-172) above, with T46D counted along it
T5 sequence (P41208 93-172 S158D): as the sequence (P41208 93-172) above, with S66D counted along it

C-HsCen1N131K: N131K variant of the C-terminal domain of human centrin 1
reduction of phosphorylation by addition of Ca2+ [1]: 40%
reduction of phosphorylation by the mutation versus wild type ([1]; after 5 h): 30%
protein phosphorylated by CK2 [1, 19]: 50%

641-RADLHHQHSVLHRALQAWVT-660 [R17-Sfi1]
factor of increase of affinity by the T138D mutation (C-HsCen2-T138D): 3
factor of reduction of affinity by the S158D mutation (C-HsCen2-S158D; absence of Ca2+): 4.7
factor of increase of affinity by the S158D mutation (C-HsCen2-S158D; presence of Ca2+): 5
factor of decrease of binding constant of HsCen1 compared with R18-Sfi1 [2]: 10
factor of increase of affinity by the T138D-S158D double mutation (C-HsCen2 T138D-S158D): 2

C-HsCen2-S158D: S158D phosphomimetic variant of the C-terminal domain of human centrin 2
factor of reduction of the phosphorylation rate at T138 ([1]; C-HsCen2-S158D versus S158A variant, without Ca2+): 1.36
factor of reduction of the phosphorylation rate at T138 ([1]; C-HsCen2-S158D, presence of Ca2+): 2.1

C-HsCen1: C-terminal domain (M93-Y172) of human centrin 1, recombinant; here as CK2 substrate
reduction of phosphorylation by addition of Ca2+ [1]: 30%
protein phosphorylated by CK2 [1, 20]: 62%
protein phosphorylated by CK2 [1, 21]: 30%
protein phosphorylated by CK2 [1, 19]: 80%
protein phosphorylated by CK2 ([1]; after 10 h, presence of EGTA): 95%
protein phosphorylated by CK2 ([1]; after 48 h, presence of Ca2+): 80%
time after which 95% phosphorylation was achieved ([1]; presence of Ca2+): 48 h

human centrin 1 (HsCen1) C-terminal domain, 93-172 (from UniProt Q12798) C-HsCen1 T138E
other: Ka [3]: weaker; reference 0.54 (0.3)

C-HsCen2: C-terminal domain (M93-Y172) of human centrin 2, recombinant; here as CK2 substrate
protein phosphorylated by CK2 [1, 20]: 45%
protein phosphorylated by CK2 [1, 21]: 15%
protein phosphorylated by CK2 [1, 19]: 48%
protein phosphorylated by CK2 ([1]; after 48 h, presence of Ca2+): 50%

HsTrB, transducin β-derived peptide 325-340 (last WD repeat)
Ka [4]: 170000 M⁻¹
dH [4]: -12.2 kcal/mol

C-HsCen2-K131N: K131N variant of the C-terminal domain of human centrin 2
increase in phosphorylation by the mutation versus wild type ([1]; after 5 h): 12%
protein phosphorylated by CK2 [1, 19]: 60%

human centrin 1 (HsCen1) C-terminal domain, 93-172 (from UniProt Q12798) C-HsCen1 T138D
other: Ka [3]: weaker; reference 0.54 (0.3)

HsTrBW332L, transducin β peptide 325-340 W332L
Ka [4]: 130000 M⁻¹
dH [4]: -10.6 kcal/mol

Ac-TVWAQLARHLVSHQHHLDAR-NH2 [HsSfi1R17inv, repeat 17 peptide of human Sfi1 in reversed sequence orientation]
Ka [5]: 1.49e+08 M⁻¹
dH [5]: -21.6 kcal/mol
stoichiometry N [5]: 0.8
dH [6]: -20.1 kcal/mol and -22 kcal/mol
stoichiometry N [6]: 0.91 and 1.09
Ka [7]: 690000 M⁻¹
dH [7]: -26.6 kcal/mol
stoichiometry N [7]: 0.825

Ac-SQHNRQLLRGALRRWK-NH2 [HsSfiR18, repeat 18 peptide of human Sfi1 (677-692)]
Ka [5]: 8.15e+07 M⁻¹
dH [5]: -22.5 kcal/mol
stoichiometry N [5]: 0.99
Ka [8]: 2.49e+08 M⁻¹
dH [8]: -35.5 kcal/mol
stoichiometry N [8]: 0.88
Ka [9]: 2.39e+08 M⁻¹
dH [9]: -36.7 kcal/mol
stoichiometry N [9]: 0.77
Ka [10]: 3.47e+06 M⁻¹
dH [10]: -34.7 kcal/mol
stoichiometry N [10]: 0.88
Ka [11]: 875000 M⁻¹
dH [11]: -36.4 kcal/mol
stoichiometry N [11]: 0.83
Ka [7]: 3.56e+06 M⁻¹
dH [7]: -29.8 kcal/mol
stoichiometry N [7]: 1.03

Ac-MAVATGSWDSFLKIWN-NH2 [HsTrB, transducin β-derived peptide 325-340 (last WD repeat)]
Ka [9]: 180000 M⁻¹
dH [9]: -8.14 kcal/mol
stoichiometry N [9]: 0.75
dH [12]: -9.97 kcal/mol

Ac-RADLHHQHSVLHRALQAWVT-NH2 [HsSfiR17, repeat 17 peptide of human Sfi1 (641-660)]
Ka [5]: 1.25e+08 M⁻¹
dH [5]: -18 kcal/mol
stoichiometry N [5]: 1.21
Ka [6]: 190000 M⁻¹
dH [6]: -31.3 kcal/mol
stoichiometry N [6]: 0.72
Ka [13]: 40000 M⁻¹
dH [13]: -38.5 kcal/mol
stoichiometry N [13]: 0.77
Ka [14]: 230000 M⁻¹
dH [14]: -9.76 kcal/mol
stoichiometry N [14]: 0.75
Ka [10]: 347000 M⁻¹
dH [10]: -19.2 kcal/mol
stoichiometry N [10]: 1.12
Ka [7]: 120000 M⁻¹
dH [7]: -43.1 kcal/mol
stoichiometry N [7]: 0.88
Ka [15]: 3.5e+07 M⁻¹
dH [15]: -22.4 kcal/mol
stoichiometry N [15]: 0.91
Ka [16]: 1.82e+07 M⁻¹
dH [16]: -20.2 kcal/mol
stoichiometry N [16]: 0.95
Ka [17]: 1.01e+08 M⁻¹
dH [17]: -25.9 kcal/mol
stoichiometry N [17]: 0.7
Ka [18]: 4.54e+07 M⁻¹
dH [18]: -24.3 kcal/mol
stoichiometry N [18]: 0.86

— publication PMC4050191 (FEBS Open Bio, 2014)
